Test results reported in ChEMBL document CHEMBL1147762, “A new chemical tool for exploring the physiological function of the PDE2 isozyme” (Bioorg Med Chem Lett, 2006).

Assays:
[1] = biological target: Adenosine receptor A3 (Homo sapiens) (UniProt P0DMS8); assay: Percentage binding to adenosine A3 receptor at 10 uM
[2] = biological target: Serine/threonine-protein kinase Chk1 (Homo sapiens) (UniProt O14757); assay: Inhibition of CHK1 at 10 uM
[3] = biological target: Voltage-dependent L-type calcium channel subunit alpha-1D (Homo sapiens) (UniProt Q01668); assay: Percentage binding to Ca2+ channel D at 10 uM
Summary of the method: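 Single-concentration screen within a panel of 54 receptors and ion channels, measuring binding or interaction at each target.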

[4] = biological target: Sodium-dependent serotonin transporter (Homo sapiens) (UniProt P31645); assay: Activity against serotonin uptake at 10 uM
[5] = biological target: Cyclin-dependent kinase 2 (Homo sapiens) (UniProt P24941); assay: Inhibition of CDK2 at 10 uM
[6] = biological target: Mitogen-activated protein kinase 13 (Homo sapiens) (UniProt O15264); assay: Inhibition of SAPK4 at 10 uM
[7] = biological target: Dual 3',5'-cyclic-AMP and -GMP phosphodiesterase 11A (Homo sapiens, UniProt Q9HCR9); assay: Inhibitory activity against PDE11 by scintillation proximity assay
Summary of the method: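 Phosphodiesterase inhibition run as a scintillation proximity assay, with enzyme at a concentration in the linear range. Values are means of n experiments with standard deviation.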

[8] = biological target: Tyrosine-protein kinase Lck (Homo sapiens) (UniProt P06239); assay: Inhibition of LCK at 10 uM
[9] = biological target: Glucocorticoid receptor (Homo sapiens) (UniProt P04150); assay: Percentage binding to glucocorticord receptor at 10 uM
[10] = biological target: Type-2 angiotensin II receptor (Homo sapiens) (UniProt P50052); assay: Percentage binding to angiotensin II type 2 receptor at 10 uM
[11] = Apical cell permeability in parental MDCK cells
[12] = biological target: 5-hydroxytryptamine receptor 2C (Homo sapiens) (UniProt P28335); assay: Percentage binding to serotonin 5HT2C at 10 uM
[13] = Half life in rat; assay type: ADME, organism-based; conditions: Sprague-Dawley, in vivo
Summary of the method: (§1)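 Sprague–Dawley rats were dosed intravenously at 1 mg/kg in EtOH:PEG 400:H2O (1:4:5) and orally at 30 mg/kg in 0.5% methylcellulose.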

[14] = biological target: Polyunsaturated fatty acid 5-lipoxygenase (Homo sapiens) (UniProt P09917); assay: Inhibition of 5LOX at 10 uM
[15] = biological target: B1 bradykinin receptor (Homo sapiens) (UniProt P46663); assay: Percentage binding to bradykinin B1 at 10 uM
[16] = biological target: Glycogen synthase kinase-3 beta (Homo sapiens) (UniProt P49841); assay: Inhibition of GSK3-beta at 10 uM
[17] = biological target: High affinity cAMP-specific and IBMX-insensitive 3',5'-cyclic phosphodiesterase 8A (Homo sapiens, UniProt O60658); assay: Inhibitory activity against PDE8A by scintillation proximity assay
Summary of the method: (§2)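 Scintillation proximity assay for phosphodiesterase inhibition. Enzyme is used at a concentration within the linear range, and its KM was measured. Final substrate concentration is 1 µM, below one-third of KM, so IC50 approximates Ki. Results are means of n experiments with standard deviation.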

[18] = biological target: cGMP-dependent 3',5'-cyclic phosphodiesterase (Homo sapiens, UniProt O00408); assay: Inhibitory activity against PDE2 by scintillation proximity assay
Summary of the method: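 Phosphodiesterase inhibition run as a scintillation proximity assay, with enzyme at a concentration in the linear range. Final substrate was 1 µM, below one-third of the enzyme K_M, so that IC50 approximates Ki. Values are means of n experiments with standard deviation.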

[19] = biological target: Kappa-type opioid receptor (Homo sapiens) (UniProt P41145); assay: Percentage binding to opioid kappa at 10 uM
[20] = biological target: Adenosine receptor A2a (Homo sapiens) (UniProt P29274); assay: Percentage binding to adenosine A2a receptor at 10 uM
[21] = biological target: RAC-alpha serine/threonine-protein kinase (Homo sapiens) (UniProt P31749); assay: Inhibition of PKBalpha at 10 uM
[22] = Half life in rat liver microsome; assay type: ADME; conditions: liver microsomes
[23] = biological target: Thyroid hormone receptor (Homo sapiens) (UniProt P10827+P10828); assay: Percentage binding to thyroid hormone receptor at 10 uM; assay type: protein-complex assay
[24] = biological target: Voltage-gated L-type calcium channel (Homo sapiens, UniProt Q13936+Q13698+Q01668+O60840); assay: Percentage binding to Ca2+ channel L at 10 uM; assay type: protein assay
[25] = biological target: Delta-type opioid receptor (Homo sapiens) (UniProt P41143); assay: Percentage binding to opioid delta at 10 uM
[26] = biological target: Mitogen-activated protein kinase 14 (Homo sapiens) (UniProt Q16539); assay: Inhibition of SAPK2a at 10 uM
[27] = biological target: AMP-activated protein kinase, AMPK (Homo sapiens) (UniProt P54646+O43741+P54619+Q9UGJ0+Q9Y478+Q13131+Q9UGI9); assay: Inhibition of AMPK at 10 uM; assay type: protein-complex assay
[28] = biological target: High affinity cGMP-specific 3',5'-cyclic phosphodiesterase 9A (Homo sapiens, UniProt O76083); assay: Inhibitory activity against PDE9 by scintillation proximity assay; summary of the method: as §2
[29] = Cmax in rat; assay type: ADME, organism-based; conditions: Sprague-Dawley, in vivo; summary of the method: as §1
[30] = biological target: cAMP-dependent protein kinase (PKA) (Homo sapiens) (UniProt P22694+P17612+P22612); assay: Inhibition of PKA at 10 uM; assay type: protein assay
[31] = Volume of distribution in rat; assay type: ADME, organism-based; conditions: Sprague-Dawley, in vivo, read-out: Vdss
[32] = biological target: Glutamate [NMDA] receptor (Homo sapiens) (UniProt Q05586+Q12879+Q13224+O15399+O60391+Q14957+Q8TCU5); assay: Percentage binding to NMDA at 10 uM; assay type: protein-complex assay
[33] = biological target: Sodium-dependent dopamine transporter (Homo sapiens) (UniProt Q01959); assay: Activity against dopamine uptake at 10 uM
[34] = Clearance in rat; assay type: ADME, organism-based; conditions: Sprague-Dawley, in vivo; summary of the method: as §1
[35] = biological target: cGMP-specific 3',5'-cyclic phosphodiesterase (Homo sapiens, UniProt O76074); assay: Inhibitory activity against PDE5 by scintillation proximity assay; summary of the method: as §2
[36] = biological target: Adenosine receptor A1 (Homo sapiens) (UniProt P30542); assay: Percentage binding to adenosine A1 receptor at 10 uM
[37] = biological target: Tyrosine-protein kinase CSK (Homo sapiens) (UniProt P41240); assay: Inhibition of CSK at 10 uM
[38] = biological target: Phosphorylase kinase (Homo sapiens) (UniProt P15735+P46020+P46019+Q93100+Q16816); assay: Inhibition of PHK at 10 uM; assay type: protein-complex assay
[39] = biological target: Muscarinic acetylcholine receptor M4 (Homo sapiens) (UniProt P08173); assay: Percentage binding to muscarinic M4 at 10 uM
[40] = biological target: Mitogen-activated protein kinase 1 (Homo sapiens) (UniProt P28482); assay: Inhibition of MAPK2 at 10 uM
[41] = biological target: D(2) dopamine receptor (Homo sapiens) (UniProt P14416); assay: Percentage binding to dopamine D2 at 10 uM
[42] = biological target: 3',5'-cyclic-AMP phosphodiesterase 4C (Homo sapiens, UniProt Q08493); assay: Inhibitory activity against PDE4C by scintillation proximity assay; summary of the method: as §2

Sequence of Voltage-dependent L-type calcium channel subunit alpha-1D (Homo sapiens) (Q01668 whole entry): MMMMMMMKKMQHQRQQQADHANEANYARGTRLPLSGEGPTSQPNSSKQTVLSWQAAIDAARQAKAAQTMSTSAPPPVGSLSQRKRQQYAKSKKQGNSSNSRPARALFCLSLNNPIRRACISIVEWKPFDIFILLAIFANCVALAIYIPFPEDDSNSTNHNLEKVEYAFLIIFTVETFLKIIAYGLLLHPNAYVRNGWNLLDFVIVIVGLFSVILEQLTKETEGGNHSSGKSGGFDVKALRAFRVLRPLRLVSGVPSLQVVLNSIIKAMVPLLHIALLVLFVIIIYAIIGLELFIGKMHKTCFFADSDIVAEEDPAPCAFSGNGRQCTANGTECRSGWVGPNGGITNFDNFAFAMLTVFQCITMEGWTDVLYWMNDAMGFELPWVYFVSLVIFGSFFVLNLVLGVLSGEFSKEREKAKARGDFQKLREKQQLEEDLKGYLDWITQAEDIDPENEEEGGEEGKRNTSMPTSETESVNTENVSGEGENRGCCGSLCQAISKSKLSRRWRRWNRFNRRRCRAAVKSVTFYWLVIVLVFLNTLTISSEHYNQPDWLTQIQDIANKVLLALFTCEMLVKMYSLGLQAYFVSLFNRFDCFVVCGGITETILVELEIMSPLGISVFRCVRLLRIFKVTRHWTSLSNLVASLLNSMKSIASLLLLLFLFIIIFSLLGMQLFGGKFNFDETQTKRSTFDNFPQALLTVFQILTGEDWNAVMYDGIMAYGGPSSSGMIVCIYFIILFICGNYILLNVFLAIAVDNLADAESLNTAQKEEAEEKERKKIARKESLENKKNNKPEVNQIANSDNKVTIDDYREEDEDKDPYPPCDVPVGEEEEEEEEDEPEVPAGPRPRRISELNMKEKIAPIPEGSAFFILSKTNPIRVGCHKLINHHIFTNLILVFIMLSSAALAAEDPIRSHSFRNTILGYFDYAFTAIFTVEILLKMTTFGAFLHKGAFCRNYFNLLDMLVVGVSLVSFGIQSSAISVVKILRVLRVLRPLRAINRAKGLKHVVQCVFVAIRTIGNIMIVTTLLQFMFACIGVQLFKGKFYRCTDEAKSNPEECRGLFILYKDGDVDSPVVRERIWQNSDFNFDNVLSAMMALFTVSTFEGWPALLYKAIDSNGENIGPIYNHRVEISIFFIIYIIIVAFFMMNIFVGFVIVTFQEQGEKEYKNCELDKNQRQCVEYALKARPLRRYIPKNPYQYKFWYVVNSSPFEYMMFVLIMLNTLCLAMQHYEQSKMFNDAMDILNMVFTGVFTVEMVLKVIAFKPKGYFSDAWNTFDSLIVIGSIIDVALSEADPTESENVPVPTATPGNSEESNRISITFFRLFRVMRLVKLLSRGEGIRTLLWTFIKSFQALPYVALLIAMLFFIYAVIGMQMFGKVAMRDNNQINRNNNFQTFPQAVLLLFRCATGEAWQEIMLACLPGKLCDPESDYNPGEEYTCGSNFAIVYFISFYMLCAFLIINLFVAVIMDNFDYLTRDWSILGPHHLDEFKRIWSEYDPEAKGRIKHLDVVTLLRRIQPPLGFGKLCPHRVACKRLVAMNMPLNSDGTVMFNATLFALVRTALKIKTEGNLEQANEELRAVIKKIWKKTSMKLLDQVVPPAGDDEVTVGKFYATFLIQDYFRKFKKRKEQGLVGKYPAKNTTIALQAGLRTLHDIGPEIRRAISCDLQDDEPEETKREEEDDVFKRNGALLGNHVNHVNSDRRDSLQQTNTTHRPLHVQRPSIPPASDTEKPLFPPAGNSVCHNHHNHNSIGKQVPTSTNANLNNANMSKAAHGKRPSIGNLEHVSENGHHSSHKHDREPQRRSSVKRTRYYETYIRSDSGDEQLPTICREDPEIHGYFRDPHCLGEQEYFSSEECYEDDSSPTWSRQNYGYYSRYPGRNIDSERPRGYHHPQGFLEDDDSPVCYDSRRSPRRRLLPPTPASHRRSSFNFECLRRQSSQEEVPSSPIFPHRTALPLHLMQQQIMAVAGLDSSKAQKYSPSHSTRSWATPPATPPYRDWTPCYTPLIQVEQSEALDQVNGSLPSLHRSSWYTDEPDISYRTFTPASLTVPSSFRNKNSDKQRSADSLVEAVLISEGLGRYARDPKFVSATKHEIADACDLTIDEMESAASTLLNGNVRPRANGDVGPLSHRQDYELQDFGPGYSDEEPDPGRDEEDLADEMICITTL
Sequence of Mitogen-activated protein kinase 1 (Homo sapiens) (P28482 whole entry): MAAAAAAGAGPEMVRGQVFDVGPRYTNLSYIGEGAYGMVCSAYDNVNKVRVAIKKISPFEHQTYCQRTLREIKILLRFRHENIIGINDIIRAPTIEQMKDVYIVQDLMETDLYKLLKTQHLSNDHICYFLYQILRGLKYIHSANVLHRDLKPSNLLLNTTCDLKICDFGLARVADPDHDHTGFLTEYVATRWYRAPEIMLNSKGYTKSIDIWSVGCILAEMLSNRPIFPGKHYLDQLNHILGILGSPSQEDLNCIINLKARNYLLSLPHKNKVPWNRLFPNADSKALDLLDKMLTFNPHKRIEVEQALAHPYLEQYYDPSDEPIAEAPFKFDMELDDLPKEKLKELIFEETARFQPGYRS
Sequence of RAC-alpha serine/threonine-protein kinase (Homo sapiens) (P31749 whole entry): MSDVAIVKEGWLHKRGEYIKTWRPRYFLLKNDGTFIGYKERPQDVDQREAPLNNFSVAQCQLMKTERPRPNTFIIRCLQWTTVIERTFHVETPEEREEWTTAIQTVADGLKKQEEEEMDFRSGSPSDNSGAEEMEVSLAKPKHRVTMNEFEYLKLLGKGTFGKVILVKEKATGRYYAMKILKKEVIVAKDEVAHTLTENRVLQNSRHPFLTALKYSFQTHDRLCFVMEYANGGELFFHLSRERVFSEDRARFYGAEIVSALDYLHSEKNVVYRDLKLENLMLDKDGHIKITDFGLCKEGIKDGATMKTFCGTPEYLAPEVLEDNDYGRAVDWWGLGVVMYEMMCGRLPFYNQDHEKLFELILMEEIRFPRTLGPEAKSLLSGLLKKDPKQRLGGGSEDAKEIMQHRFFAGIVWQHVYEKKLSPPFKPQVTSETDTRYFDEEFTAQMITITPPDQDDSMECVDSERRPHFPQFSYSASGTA
Sequence of cGMP-dependent 3',5'-cyclic phosphodiesterase (O00408 whole entry): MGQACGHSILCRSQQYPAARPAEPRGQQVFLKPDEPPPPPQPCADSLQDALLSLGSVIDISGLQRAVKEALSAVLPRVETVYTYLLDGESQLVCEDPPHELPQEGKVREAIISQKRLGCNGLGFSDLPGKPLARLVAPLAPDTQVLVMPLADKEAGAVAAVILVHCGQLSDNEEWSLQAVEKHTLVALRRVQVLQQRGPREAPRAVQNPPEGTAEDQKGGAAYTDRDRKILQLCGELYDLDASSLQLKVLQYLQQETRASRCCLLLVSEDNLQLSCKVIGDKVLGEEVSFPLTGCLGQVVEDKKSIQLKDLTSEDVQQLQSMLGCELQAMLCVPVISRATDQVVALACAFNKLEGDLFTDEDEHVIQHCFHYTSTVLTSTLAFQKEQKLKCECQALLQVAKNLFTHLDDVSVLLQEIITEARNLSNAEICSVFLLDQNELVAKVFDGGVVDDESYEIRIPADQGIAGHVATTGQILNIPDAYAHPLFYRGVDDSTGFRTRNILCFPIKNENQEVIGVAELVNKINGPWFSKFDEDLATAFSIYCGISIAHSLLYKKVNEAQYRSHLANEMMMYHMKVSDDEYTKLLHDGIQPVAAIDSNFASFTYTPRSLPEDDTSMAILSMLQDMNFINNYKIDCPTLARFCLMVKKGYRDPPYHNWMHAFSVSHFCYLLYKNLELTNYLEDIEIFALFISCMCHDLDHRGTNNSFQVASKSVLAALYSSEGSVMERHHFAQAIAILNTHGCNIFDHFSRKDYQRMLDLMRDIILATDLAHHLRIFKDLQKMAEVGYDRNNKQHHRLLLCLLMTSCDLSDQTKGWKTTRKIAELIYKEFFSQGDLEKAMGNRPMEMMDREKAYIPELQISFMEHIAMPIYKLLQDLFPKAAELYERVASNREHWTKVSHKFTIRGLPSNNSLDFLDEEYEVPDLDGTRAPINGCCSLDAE
Sequence of High affinity cAMP-specific and IBMX-insensitive 3',5'-cyclic phosphodiesterase 8A (O60658 whole entry): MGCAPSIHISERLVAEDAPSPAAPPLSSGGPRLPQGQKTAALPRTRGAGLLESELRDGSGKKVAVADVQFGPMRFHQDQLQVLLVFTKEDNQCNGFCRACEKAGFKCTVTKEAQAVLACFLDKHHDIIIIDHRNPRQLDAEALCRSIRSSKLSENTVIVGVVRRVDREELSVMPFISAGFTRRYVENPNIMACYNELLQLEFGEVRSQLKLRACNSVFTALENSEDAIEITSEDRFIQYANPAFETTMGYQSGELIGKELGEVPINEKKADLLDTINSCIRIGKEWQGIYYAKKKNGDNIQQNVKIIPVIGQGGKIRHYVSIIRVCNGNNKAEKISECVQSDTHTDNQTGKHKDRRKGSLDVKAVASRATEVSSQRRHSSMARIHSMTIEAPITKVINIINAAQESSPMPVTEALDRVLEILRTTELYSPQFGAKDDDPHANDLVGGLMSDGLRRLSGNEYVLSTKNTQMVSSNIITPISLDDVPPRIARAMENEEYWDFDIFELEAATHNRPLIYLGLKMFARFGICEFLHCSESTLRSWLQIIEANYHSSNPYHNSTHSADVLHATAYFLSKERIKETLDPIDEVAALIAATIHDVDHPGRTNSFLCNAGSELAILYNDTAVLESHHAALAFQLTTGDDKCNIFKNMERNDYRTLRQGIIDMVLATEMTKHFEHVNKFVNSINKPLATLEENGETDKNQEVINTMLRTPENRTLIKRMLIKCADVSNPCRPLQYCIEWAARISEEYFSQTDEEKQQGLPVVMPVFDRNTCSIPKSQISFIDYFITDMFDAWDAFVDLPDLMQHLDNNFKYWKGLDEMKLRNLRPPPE
Sequence of Adenosine receptor A1 (Homo sapiens) (P30542 whole entry): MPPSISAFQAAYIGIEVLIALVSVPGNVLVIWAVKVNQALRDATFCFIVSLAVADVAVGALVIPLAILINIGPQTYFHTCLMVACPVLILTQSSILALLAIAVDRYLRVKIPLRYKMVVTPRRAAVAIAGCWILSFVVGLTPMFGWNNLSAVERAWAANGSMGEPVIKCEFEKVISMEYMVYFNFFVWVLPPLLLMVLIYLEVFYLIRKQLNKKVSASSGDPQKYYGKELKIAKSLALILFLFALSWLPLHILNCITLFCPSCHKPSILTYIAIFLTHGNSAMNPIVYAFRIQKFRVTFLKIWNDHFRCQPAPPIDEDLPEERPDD

## CN1C(=O)C(C(=O)Nc2nncs2)c2cc3occc3cc21 (configuration not stated)
[1]
  Activity: 35%
[2]
  inhibition: 0%
[3]
  Activity: 0%
[4]
  Activity: 0%
[5]
  inhibition: 2%
[6]
  inhibition: 13%
[7]
  IC50: 11.6 µM
[8]
  inhibition: 5%
[9]
  Activity: 0%
[10]
  Activity: 4%
[11]
  Papp: 3 ×10⁻⁶ cm/s
[12]
  Activity: 0%
[13]
  half-life: 1.6 h
[14]
  inhibition: 35%
[15]
  Activity: 0%
[16]
  inhibition: 16%
[17]
  IC50: > 16 µM
[18]
  IC50: 0.04 µM
[19]
  Activity: 0%
[20]
  Activity: 24%
[21]
  inhibition: 14%
[22]
  half-life: 1.38 h
[23]
  Activity: 0%
[24]
  Activity: 0%
[25]
  Activity: 3%
[26]
  inhibition: 0%
[27]
  inhibition: 8%
[28]
  IC50: > 16 µM
[29]
  Cmax: 8300 ng/mL
[30]
  inhibition: 16%
[31]
  Vd: 0.1 L/kg
[32]
  Activity: 7%
[33]
  Activity: 11%
[34]
  clearance: 8.8 mL/min/kg
[35]
  IC50: > 16 µM
[36]
  Activity: 16%
[37]
  inhibition: 5%
[38]
  inhibition: 0%
[39]
  Activity: 1%
[40]
  inhibition: 12%
[41]
  Activity: 12%
[42]
  IC50: > 16 µM
